Data as given in ChEMBL document CHEMBL1128560, “Synthesis and structure-activity relationships of analogs of 2'-deoxy-2'-(3-methoxybenzamido)adenosine, a selective inhibitor of trypanosomal glycosomal glyceraldehyde-3-phosphate dehydrogenase” (J Med Chem, 1995).

Tests used:
[1] = Inhibition of glyceraldehyde-3-phosphate dehydrogenase in Trypanosoma brucei
Summary of the method: (§1)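 Enzyme sources: human erythrocyte GAPDH, glycosomal GAPDH from T. brucei, and glycosomal GAPDH from L. mexicana. IC50 is the inhibitor concentration at which 50% of enzyme activity remains. Poorly soluble compounds were not tested above their solubility limit, and the remaining activity at that level was recorded instead.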

[2] = TInhibition of glyceraldehyde-3-phosphate dehydrogenase in Leishmania mexicana; summary of the method: as §1
[3] = target: Glyceraldehyde-3-phosphate dehydrogenase (Homo sapiens, UniProt P04406); test: Inhibition of Glyceraldehyde-3-phosphate dehydrogenase in human erythrocytes.; type: cell-based; summary of the method: as §1
Sequence of Glyceraldehyde-3-phosphate dehydrogenase (P04406 whole entry): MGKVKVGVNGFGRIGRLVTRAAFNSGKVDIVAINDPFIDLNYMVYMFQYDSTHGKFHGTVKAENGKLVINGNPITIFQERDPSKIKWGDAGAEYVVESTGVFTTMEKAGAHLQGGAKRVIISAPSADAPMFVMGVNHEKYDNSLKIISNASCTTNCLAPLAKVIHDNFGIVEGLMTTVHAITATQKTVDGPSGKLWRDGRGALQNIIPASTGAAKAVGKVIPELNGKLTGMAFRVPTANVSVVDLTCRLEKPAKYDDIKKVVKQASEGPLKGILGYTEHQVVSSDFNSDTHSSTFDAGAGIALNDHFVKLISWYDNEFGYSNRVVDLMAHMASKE

Row | SMILES | IC50 [1] [mM] | IC50 [2] [mM] | IC50 [3] [mM]
1 | Nc1ncnc2c1ncn2[C@@H]1CCC[C@H]1NC(=O)c1ccccc1 | > 4 | > 4 | –
2 | COc1cccc(C(=O)N[C@@H]2CCC[C@H]2n2cnc3c(N)ncnc32)c1 | > 4 | > 5 | –
3 | CCc1ccc(-c2ccc(C(=O)NC[C@H]3OC(n4cnc5c(N)ncnc54)[C@H](O)[C@@H]3O)cc2)cc1 (stereo partly drawn) | > 1 | 0.75 | > 2
4 | COc1cccc(C(=O)N[C@@H]2[C@H](O)[C@@H](CO)O[C@H]2n2cnc3c(N)nc(C)nc32)c1 | > 10 | > 10 | > 10
5 | Nc1ncnc2c1ncn2[C@@H]1O[C@H](CO)[C@@H](O)[C@H]1NC(=O)c1ccc(-c2ccccc2)cc1 | 0.2 | 0.2 | 0.4
6 | Nc1ncnc2c1ncn2[C@@H]1CCC[C@H]1NC(=O)c1cccc(Br)c1 | 1.5 | 0.7 | 1.5
7 | CCOc1cccc(C(=O)N[C@@H]2[C@H](O)[C@@H](CO)O[C@H]2n2cnc3c(N)ncnc32)c1 | 0.5 | 0.4 | 0.6
8 | Nc1ncnc2c1ncn2[C@@H]1O[C@H](CO)[C@@H](O)[C@H]1NC(=O)c1cccc(Cl)c1 | 0.5 | 0.2 | > 2
9 | NCCn1c(-c2cccs2)nc2c(N)ncnc21 | 1.8 | 1.6 | 1.8
10 | Nc1ncnc2c1nc(SC1CCCCC1)n2C1O[C@H](CO)[C@@H](O)[C@H]1O (stereo partly drawn) | > 1 | > 2 | > 2
11 | Nc1ncnc2c1nc(-c1cccs1)n2[C@@H]1O[C@H](CO)[C@@H](O)[C@H]1NC(=O)c1ccccc1 | 1.2 | 0.5 | 1.2
12 | Nc1ncnc2c1ncn2CCNC(=O)c1cccc(Cl)c1 | > 4 | > 4 | –
13 | Nc1ncnc2c1ncn2[C@@H]1O[C@H](CO)[C@@H](O)[C@H]1NCc1ccccc1 | > 10 | > 10 | > 10
14 | Nc1ncnc2c1ncn2C1O[C@H](CNC(=O)C(c2ccccc2)c2ccccc2)[C@@H](O)[C@H]1O (stereo partly drawn) | 0.25 | 0.25 | 0.25
15 | Cc1nc(N)c2[nH]cnc2n1 | 8 | 6 | > 10
16 | Nc1ncnc2c1nc(-c1cccs1)n2CCNCc1ccccc1 | 0.5 | 0.4 | 0.6

Results, then the molecule that gave them:

Row | IC50 [1] [mM] | IC50 [2] [mM] | IC50 [3] [mM] | SMILES
17 | > 10 | > 10 | > 10 | CC(C)COC(=O)N[C@@H]1[C@H](O)[C@@H](CO)O[C@H]1n1cnc2c(N)ncnc21
18 | 6.3 | 3 | > 10 | Nc1ncnc2c1nc(Br)n2[C@@H]1O[C@H](CO)[C@@H](O)[C@H]1NC(=O)c1ccccc1
19 | 0.6 | 0.5 | 1.3 | Nc1ncnc2c1nc(-c1cccs1)n2[C@@H]1O[C@H](CO)[C@@H](O)[C@H]1O
20 | > 4 | > 4 | – | Nc1ncnc2c1ncn2CCNC(=O)c1cccc(F)c1
21 | > 2 | > 4 | – | Cc1ccc(C(=O)NCCn2cnc3c(N)ncnc32)cc1
22 | 9 | 9 | > 10 | COc1nc2c(N)ncnc2n1[C@@H]1O[C@H](CO)[C@@H](O)[C@H]1NC(=O)c1ccccc1
23 | 2.2 | 0.3 | > 10 | COc1cccc(C(=O)N[C@@H]2[C@H](O)[C@@H](CO)O[C@H]2n2cnc3c(N)ncnc32)c1
24 | 3 | 3 | > 10 | Nc1ncnc2c1ncn2[C@@H]1O[C@H](CO)[C@@H](O)[C@H]1NC(=O)c1ccc2[nH]cnc2c1
25 | 100 | 50 | 35 | Nc1ncnc2c1ncn2[C@@H]1O[C@H](CO)[C@@H](O)[C@H]1O [ADENOSINE]
26 | > 4 | > 2 | – | Nc1ncnc2c1ncn2[C@@H]1CCC[C@H]1NC(=O)c1cccc(Cl)c1
27 | 2 | 4 | 8 | Nc1ncnc2c1nc(Sc1ncccn1)n2C1O[C@H](CO)[C@@H](O)[C@H]1O (stereo partly drawn)
28 | 1 | 0.5 | > 2 | Nc1ncnc2c1ncn2[C@@H]1O[C@H](CO)[C@@H](O)[C@H]1NC(=O)c1ccc2cccnc2c1
